ChEMBL document CHEMBL1781920, “Synthesis and antimicrobial activity of some new 4-hetarylpyrazole and furo[2,3-c]pyrazole derivatives” (2011)
Values after ≈ are worked out from the molar mass of the structure shown.

How the values were obtained:
Type in all cases: functional
[1] = tested on: Bacillus subtilis; test: Antibacterial activity against Bacillus subtilis ATCC 6633 after 24 hrs by serial dilution method; settings: ATCC 6633, 24 h
Outline: (§1)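 Broth microdilution in Mueller–Hinton broth, run only for compounds giving zones >14 mm in the disk test. DMF stocks were diluted twofold from 500 to 3.125, and about 10⁶ CFU/mL bacteria were added per well. Sealed plates were kept at 37 °C for 24 h in a humid chamber. MIC was taken as the lowest concentration without visible turbidity.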

[2] = tested on: Bacillus thuringiensis; test: Antibacterial activity against Bacillus thuringiensis ATCC 6051 after 24 hrs by serial dilution method; settings: ATCC 6051, 24 h; outline: as §1
[3] = tested on: Escherichia coli; test: Antibacterial activity against Escherichia coli ATCC 14169 after 24 hrs by serial dilution method; settings: ATCC 14169, 24 h; outline: as §1
[4] = tested on: Pseudomonas aeruginosa; test: Antibacterial activity against Pseudomonas aeruginosa ATCC 27853 after 24 hrs by serial dilution method; settings: ATCC 27853, 24 h; outline: as §1
[5] = tested on: Bacillus subtilis; test: Antibacterial activity against Bacillus subtilis ATCC 6633 at 1 mg/ml after 24 hrs by agar-diffusion method; settings: ATCC 6633, 24 h, read-out: IZ
Outline: (§2)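 Agar disk diffusion on nutrient agar seeded with about 10⁶ CFU/mL of the test bacterium. Filter-paper disks were impregnated with compound in DMF at 1 mg/mL, two disks per plate, in triplicate. DMF alone served as control. Plates were incubated at 37 °C for 24 h, and the mean inhibition-zone diameter was recorded in mm.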

[6] = tested on: Bacillus thuringiensis; test: Antibacterial activity against Bacillus thuringiensis ATCC 6051 at 1 mg/ml after 24 hrs by agar-diffusion method; settings: ATCC 6051, 24 h, read-out: IZ; outline: as §2
[7] = tested on: Escherichia coli; test: Antibacterial activity against Escherichia coli ATCC 14169 at 1 mg/ml after 24 hrs by agar-diffusion method; settings: ATCC 14169, 24 h, read-out: IZ; outline: as §2
[8] = tested on: Pseudomonas aeruginosa; test: Antibacterial activity against Pseudomonas aeruginosa ATCC 27853 at 1 mg/ml after 24 hrs by agar-diffusion method; settings: ATCC 27853, 24 h, read-out: IZ; outline: as §2
[9] = tested on: Fusarium oxysporum; test: Antifungal activity against Fusarium oxysporum ATCC 16417 after 48 hrs by serial dilution method; settings: ATCC 16417, 48 h
Outline: (§3)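 MICs were measured by microdilution in Sabouraud liquid medium, for compounds with disk zones >14 mm. DMF stocks were serially diluted twofold across 500–3.125. Sealed plates were incubated at 37 °C for 48 h in a humid chamber. The lowest concentration with no visible turbidity was recorded as the MIC.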

[10] = tested on: Botrytis fabae; test: Antifungal activity against Botrytis fabae ATCC 14862 after 48 hrs by serial dilution method; settings: ATCC 14862, 48 h; outline: as §3
[11] = tested on: Fusarium oxysporum; test: Antifungal activity against Fusarium oxysporum ATCC 16417 at 1 mg/ml after 48 hrs by agar-diffusion method; settings: ATCC 16417, 48 h, read-out: IZ
Outline: (§4)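 Fungi were seeded at 10⁴ CFU/mL onto nutrient agar plates. Filter-paper disks carried compound dissolved in DMF at 1 mg/mL, two disks per plate, in triplicate, with a DMF-only control. After 48 h incubation at 37 °C, the average diameter of the growth-inhibition zone was read in mm.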

[12] = tested on: Botrytis fabae; test: Antifungal activity against Botrytis fabae ATCC 14862 at 1 mg/ml after 48 hrs by agar-diffusion method; settings: ATCC 14862, 48 h, read-out: IZ; outline: as §4
[13] = tested on: Bacillus subtilis; test: Antibacterial activity against Bacillus subtilis ATCC 6633 after 24 hrs by serial dilution method relative to chloramphenicol
[14] = tested on: Bacillus subtilis; test: Antibacterial activity against Bacillus subtilis ATCC 6633 after 24 hrs by serial dilution method relative to cephalothin
[15] = tested on: Bacillus thuringiensis; test: Antibacterial activity against Bacillus thuringiensis ATCC 6051 after 24 hrs by serial dilution method relative to chloramphenicol

SMILES | MIC [1] [µg/mL] | MIC [2] [µg/mL] | MIC [3] [µg/mL] | MIC [4] [µg/mL] | zone of inhibition at 1000 µg/mL [5] [mm] | zone of inhibition at 1000 µg/mL [6] [mm] | zone of inhibition at 1000 µg/mL [7] [mm] | zone of inhibition at 1000 µg/mL [8] [mm] | MIC [9] [µg/mL] | MIC [10] [µg/mL] | zone of inhibition at 1000 µg/mL [11] [mm] | zone of inhibition at 1000 µg/mL [12] [mm] | Activity [13] [%] | Activity [14] [%] | Activity [15] [%]
CC(=O)OCC1=C(C(=O)O)N2C(=O)[C@@H](NC(=O)Cc3cccs3)[C@H]2SC1 [CEPHALOTHIN] | 6.25 (≈ 15.8 µM) | 6.25 (≈ 15.8 µM) | 6.25 (≈ 15.8 µM) | 6.25 (≈ 15.8 µM) | 36 | 37 | 38 | 37 | – | – | – | – | – | – | –
Cc1[nH]n(-c2ccccc2)c(=O)c1C1=Nc2ccccc2SC1 | 100 (≈ 311 µM) | 100 (≈ 311 µM) | 100 (≈ 311 µM) | 100 (≈ 311 µM) | 15 | 15 | 15 | 16 | 100 (≈ 311 µM) | 50 (≈ 156 µM) | 15 | 19 | – | – | –
Cc1nn(-c2ccccc2)c2c1/C(=N/c1ccccn1)CO2 | 25 (≈ 86.1 µM) | 25 (≈ 86.1 µM) | 6.25 (≈ 21.5 µM) | 6.25 (≈ 21.5 µM) | 26 | 25 | 38 | 15 | 100 (≈ 344 µM) | 50 (≈ 172 µM) | 16 | 20 | – | – | –
Cc1nn(-c2ccccc2)c2c1/C(=N/c1nnc[nH]1)CO2 | 6.25 (≈ 22.3 µM) | 6.25 (≈ 22.3 µM) | 100 (≈ 357 µM) | 100 (≈ 357 µM) | 38 | 38 | 15 | 16 | 100 (≈ 357 µM) | 50 (≈ 178 µM) | 15 | 19 | – | – | –
Cc1[nH]n(-c2ccccc2)c(=O)c1-c1cc2c(=O)oc3ccccc3c2o1 | 12.5 (≈ 34.9 µM) | 100 (≈ 279 µM) | 6.25 (≈ 17.4 µM) | 6.25 (≈ 17.4 µM) | 33 | 15 | 15 | 38 | 6.25 (≈ 17.4 µM) | 6.25 (≈ 17.4 µM) | 37 | 37 | 25 | 50 | –
Cc1nn(-c2ccccc2)c2c1/C(=N/c1nc3ccccc3[nH]1)CO2 | 3.12 (≈ 9.49 µM) | 6.25 (≈ 19 µM) | 50 (≈ 152 µM) | 50 (≈ 152 µM) | 44 | 37 | 19 | 20 | 6.25 (≈ 19 µM) | 6.25 (≈ 19 µM) | 14 | 37 | – | – | –
Cc1[nH]n(-c2ccccc2)c(=O)c1C(=O)c1cc2ccccc2o1 | 6.25 (≈ 19.6 µM) | 6.25 (≈ 19.6 µM) | 100 (≈ 314 µM) | 12.5 (≈ 39.3 µM) | 38 | 37 | 15 | 33 | 25 (≈ 78.5 µM) | 50 (≈ 157 µM) | 26 | 19 | 50 | – | 50
Cc1[nH]n(-c2ccccc2)c(=O)c1C1=Nc2ccccc2NC1 | 50 (≈ 164 µM) | 100 (≈ 329 µM) | 100 (≈ 329 µM) | 50 (≈ 164 µM) | 19 | 15 | 15 | 19 | 100 (≈ 329 µM) | 50 (≈ 164 µM) | 15 | 20 | – | – | –
Cc1[nH]n(-c2ccccc2)c(=O)c1C(=O)CN1CCCCC1 | 3.12 (≈ 10.4 µM) | 6.25 (≈ 20.9 µM) | 50 (≈ 167 µM) | 100 (≈ 334 µM) | 43 | 38 | 19 | 16 | 100 (≈ 334 µM) | 12.5 (≈ 41.8 µM) | 14 | 31 | – | – | –
Cc1[nH]n(-c2ccccc2)c(=O)c1C(=O)c1oc2ccccc2c1C | 6.25 (≈ 18.8 µM) | 6.25 (≈ 18.8 µM) | 25 (≈ 75.2 µM) | 50 (≈ 150 µM) | 37 | 37 | 27 | 19 | 100 (≈ 301 µM) | 100 (≈ 301 µM) | 15 | 15 | 50 | – | 50
Cc1[nH]n(-c2ccccc2)c(=O)c1C(=O)CN1CCOCC1 | 12.5 (≈ 41.5 µM) | 6.25 (≈ 20.7 µM) | 100 (≈ 332 µM) | 50 (≈ 166 µM) | 32 | 38 | 16 | 20 | 50 (≈ 166 µM) | 50 (≈ 166 µM) | 19 | 19 | – | – | –
C[C@@H]1C[C@@H]([C@H](O)CC2CC(=O)NC(=O)C2)C(=O)[C@@H](C)C1 [CYCLOHEXIMIDE] | – | – | – | – | – | – | – | – | 3.12 (≈ 11.1 µM) | 3.12 (≈ 11.1 µM) | 43 | 42 | – | – | –
O=C(N[C@H](CO)[C@H](O)c1ccc([N+](=O)[O-])cc1)C(Cl)Cl [CHLORAMPHENICOL] | 3.12 (≈ 9.67 µM) | 3.12 (≈ 9.67 µM) | 6.25 (≈ 19.3 µM) | 6.25 (≈ 19.3 µM) | 42 | 44 | 37 | 38 | – | – | – | – | – | – | –
Cc1nn(-c2ccccc2)c2c1/C(=N/c1cnccn1)CO2 | 12.5 (≈ 42.9 µM) | 100 (≈ 343 µM) | 50 (≈ 172 µM) | 100 (≈ 343 µM) | 32 | 15 | 20 | 16 | 12.5 (≈ 42.9 µM) | 100 (≈ 343 µM) | 31 | 16 | 25 | 50 | –
Cc1[nH]n(-c2ccccc2)c(=O)c1C1=Nc2ccccc2OC1 | 50 (≈ 164 µM) | 50 (≈ 164 µM) | 50 (≈ 164 µM) | 100 (≈ 328 µM) | 20 | 19 | 19 | 15 | 100 (≈ 328 µM) | 100 (≈ 328 µM) | 15 | 15 | – | – | –
CC(=O)c1cc(-c2c(C)[nH]n(-c3ccccc3)c2=O)oc1C | 3.12 (≈ 10.5 µM) | 6.25 (≈ 21.1 µM) | 100 (≈ 337 µM) | 50 (≈ 169 µM) | 42 | 37 | 15 | 18 | 50 (≈ 169 µM) | 25 (≈ 84.4 µM) | 20 | 26 | – | – | –
